Assay [1] has as its system A549. In words: Effect on G2/M phase in human A549 cells after 24 hrs by propidium iodide staining-based flow cytometric analysis. It is filed as functional, cell-based. In short, it runs like this: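 A549 given the indicated concentration for 24 h, fixed in 75% ethanol overnight at −20 °C, washed in cold PBS, 30 min in phosphate–citric acid buffer pH 7.8 at room temperature. Stained with propidium iodide buffer containing 0.1% Triton X-100 and RNase A; DNA content read on a FACScan.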
On the technique in general: A flow cytometer gives signals particle by particle.

For assay [2], the system named is A549. Put plainly: Cytotoxicity against human A549 cells assessed as growth inhibition after 48 hrs by sulforhodamine B assay. It is filed as functional. As to conditions: A549, 48 h. Summed up: (§1)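 Seeded at (3−5) × 10^3 cells/well. A time-zero plate was TCA-fixed after attachment. Next day, cells got vehicle (0.1% DMSO) or a rising concentration gradient for 48 h, then 10% TCA fixation, 0.4% SRB in 1% AcOH, A515 read. GI50 taken relative to the time-zero absorbance; at least three independent runs, mean ± SD.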

The subject of the next assay is PC-3. In words: Cytotoxicity against human PC3 cells assessed as growth inhibition after 48 hrs by sulforhodamine B assay. It is filed as functional. Particulars: PC-3, 48 h. In short, it runs like this:
as §1
Background: Sulforhodamine B stains cellular protein and so reports cell mass.

The nature of assay [3]: Cytotoxicity against human Hep3B cells assessed as growth inhibition after 48 hrs by sulforhodamine B assay. It is filed as functional, Hep 3B2. Summed up:
as §1

For another assay, the system named is ASPC1. Put plainly: Cytotoxicity against human AsPC1 cells assessed as growth inhibition after 48 hrs by sulforhodamine B assay. Particulars: ASPC1, 48 h. It is filed as functional. In short, it runs like this:
as §1

Assay [4] deals with A549. In words: Induction of microtubule destabilization in human A549 cells at 1 uM after 24 hrs by DAPI staining-based immunofluorescence confocal microscopic analysis. It is filed as cell-based. In short, it runs like this: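 A549 seeded sparsely on chamber slides and treated 24 h; cold MeOH fixation (−20 °C, 15 min), blocked with 0.1% Triton X-100 in PBS 30 min at 37 °C. Monoclonal anti-β-tubulin 1 h at 37 °C, then FITC anti-mouse IgG, DAPI nuclear counterstain; confocal imaging.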

In assay [5] the target is T1, Tubulin (Sus scrofa) (UniProt P02554+P02550). Put plainly: Inhibition of porcine tubulin polymerization at 10 uM measured every min for 30 mins by spectrophotometric analysis. It is filed as protein assay. Summed up: (§2)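 Cold porcine tubulin (>99% pure) in G-PEM buffer (80 mM PIPES, 2 mM MgCl2, 0.5 mM EGTA, 1 mM GTP, pH 6.9) with 15% glycerol, with or without compound. Kinetic turbidity at 340 nm, read each minute for 30 min at 37 °C. DMSO control.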
T1 sequence (P02550 whole entry, looked up): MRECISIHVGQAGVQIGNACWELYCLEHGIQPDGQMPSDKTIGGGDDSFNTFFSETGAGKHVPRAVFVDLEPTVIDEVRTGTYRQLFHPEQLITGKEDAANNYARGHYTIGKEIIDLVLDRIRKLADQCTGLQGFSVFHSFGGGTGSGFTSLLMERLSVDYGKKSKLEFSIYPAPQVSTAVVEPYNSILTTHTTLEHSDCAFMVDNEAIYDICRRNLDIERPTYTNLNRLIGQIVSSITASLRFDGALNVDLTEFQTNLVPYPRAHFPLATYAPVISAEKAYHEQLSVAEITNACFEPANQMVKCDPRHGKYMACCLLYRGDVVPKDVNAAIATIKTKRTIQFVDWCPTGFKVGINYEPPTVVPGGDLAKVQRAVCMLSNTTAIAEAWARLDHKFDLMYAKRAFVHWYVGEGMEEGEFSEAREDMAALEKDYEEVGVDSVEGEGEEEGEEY
T1 sequence (P02554 whole entry, looked up): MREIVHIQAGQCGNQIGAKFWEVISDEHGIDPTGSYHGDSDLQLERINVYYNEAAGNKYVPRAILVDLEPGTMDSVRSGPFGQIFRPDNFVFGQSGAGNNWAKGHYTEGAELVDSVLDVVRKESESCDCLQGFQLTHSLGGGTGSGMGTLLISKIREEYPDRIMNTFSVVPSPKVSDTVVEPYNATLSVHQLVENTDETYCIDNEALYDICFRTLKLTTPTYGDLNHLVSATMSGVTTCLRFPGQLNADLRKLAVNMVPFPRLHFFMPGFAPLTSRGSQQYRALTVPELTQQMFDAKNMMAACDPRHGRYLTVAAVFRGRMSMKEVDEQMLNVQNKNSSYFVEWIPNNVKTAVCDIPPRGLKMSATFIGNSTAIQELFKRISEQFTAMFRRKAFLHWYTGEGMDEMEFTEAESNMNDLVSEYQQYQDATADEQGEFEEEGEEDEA

For the next assay, the target named is Tubulin. In words: Displacement of [3H]-colchicine from tubulin (unknown origin) preincubated with protein for 1 hr followed by [3H]-colchicine addition measured after 3 hrs by scintillation counting analysis. The format is protein-complex assay, Homo sapiens.
Assay [6] deals with T1, Tubulin (Sus scrofa). In words: Inhibition of porcine tubulin polymerization measured every min for 30 mins by spectrophotometric analysis. It is filed as protein assay. In short, it runs like this:
as §2

The source made the active and inactive calls. The rule behind the calls is not given here.

As to `Cc1ccc(S(=O)(=O)OCC(=O)Nc2ccc(C(=O)O)c(O)c2)cc1`, the outcome with A549 [1] was inactive.

In the case of `COc1ccc(S(=O)(=O)Nc2cccnc2Nc2ccc(O)cc2)cc1` [ABT-751], the GI50 – broadly, the concentration that inhibits growth by half – with A549 [2] was determined as 5330 nM; in the assay with PC-3, 620 nM; in assay [3], 840 nM; in the assay with ASPC1, 4110 nM.

Regarding `CC[C@]1(O)C[C@H]2CN(CCc3c([nH]c4ccccc34)[C@@](C(=O)OC)(c3cc4c(cc3OC)N(C=O)[C@H]3[C@@](O)(C(=O)OC)[C@H](OC(C)=O)[C@]5(CC)C=CCN6CC[C@]43[C@@H]65)C2)C1`, the outcome in the assay with A549 [4] was Active. In addition, at Tubulin (Sus scrofa) [5], the inhibition entry was “Active”.

Regarding `COc1ccc(S(=O)(=O)N(CCCl)c2ccccc2-c2ccc(C#N)cc2)cc1`, the GI50 in the assay on A549 [2] amounted to 1500 nM; with PC-3 it was 6520 nM; in assay [3] it was 1550 nM; with ASPC1 it was 4790 nM.

For the compound `COc1ccc(S(=O)(=O)Nc2ccccc2-c2ccc(C#N)c(F)c2)cc1`, the IC50 (in general, the concentration that gives 50% inhibition) at Tubulin was found to be 670 nM. Moreover, the inhibition result on Tubulin (Sus scrofa) [6] was “Dose-dependent effect”.

As for `COc1ccc(S(=O)(=O)Nc2ccccc2-c2ccc(F)c(F)c2)cc1`, the 50% growth inhibitory concentration (GI50) was 300 nM in the assay on A549 [2], 190 nM in the assay on PC-3, 150 nM in assay [3] and 280 nM in the assay with ASPC1.

The values are drawn from ChEMBL document CHEMBL3600297, “N-Sulfonyl-aminobiaryls as Antitubulin Agents and Inhibitors of Signal Transducers and Activators of Transcription 3 (STAT3) Signaling” (J Med Chem, 2015).
